Test results from ChEMBL document CHEMBL3596123, “Identification of pyrazine-based TrkA inhibitors: design, synthesis, evaluation, and computational modeling studies” (Medchemcomm, 2014).

Assays:
[1] = molecular target: T1, High affinity nerve growth factor receptor (Homo sapiens, UniProt P04629); assay: Inhibition of human recombinant TrkA using ATP and 5FAM tagged TrkA peptide substrate incubated for 60 mins by microfluidics assay
In short: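 TrkA enzyme at 2 nM, preincubated 60 min with inhibitor in HEPES/MgCl2/DTT kinase buffer. Reaction started with ATP 190 µM and 5FAM-TrkA peptide 1.5 µM (running). Twelve-point half-log series, 0.2 mM–0.632 nM final. Stopped at 10–20% conversion of uninhibited control. Phospho-product separated by microfluidic read. Curves fit to one-phase exponential decay, IC50 from the half-life, duplicate, mean ± SD.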
Target sequence in this assay (P04629 whole entry): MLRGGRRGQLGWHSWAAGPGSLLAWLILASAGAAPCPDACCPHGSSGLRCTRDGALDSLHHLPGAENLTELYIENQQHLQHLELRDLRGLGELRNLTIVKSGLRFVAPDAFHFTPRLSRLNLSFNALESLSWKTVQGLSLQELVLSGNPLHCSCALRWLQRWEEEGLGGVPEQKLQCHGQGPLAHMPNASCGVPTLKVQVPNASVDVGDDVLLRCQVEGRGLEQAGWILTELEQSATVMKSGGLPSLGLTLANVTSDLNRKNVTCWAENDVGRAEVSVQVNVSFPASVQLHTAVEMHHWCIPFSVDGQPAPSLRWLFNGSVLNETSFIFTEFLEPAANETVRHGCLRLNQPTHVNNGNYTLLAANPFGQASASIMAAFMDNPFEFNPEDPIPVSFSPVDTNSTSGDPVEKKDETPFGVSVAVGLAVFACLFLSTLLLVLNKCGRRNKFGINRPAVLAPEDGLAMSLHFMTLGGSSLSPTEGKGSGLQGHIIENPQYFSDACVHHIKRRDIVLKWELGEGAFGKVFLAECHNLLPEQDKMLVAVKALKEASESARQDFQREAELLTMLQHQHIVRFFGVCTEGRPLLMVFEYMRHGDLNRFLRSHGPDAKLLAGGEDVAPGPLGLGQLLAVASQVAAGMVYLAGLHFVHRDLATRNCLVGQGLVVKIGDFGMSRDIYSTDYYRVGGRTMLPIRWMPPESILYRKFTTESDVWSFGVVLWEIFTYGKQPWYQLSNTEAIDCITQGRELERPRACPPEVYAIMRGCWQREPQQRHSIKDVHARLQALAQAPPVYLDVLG

[2] = molecular target: T1, High affinity nerve growth factor receptor; assay: Inhibition of human recombinant TrkA at 20 uM using ATP and 5FAM tagged TrkA peptide substrate incubated for 60 mins by microfluidics assay
In short: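 TrkA enzyme at 2 nM, preincubated with inhibitor 60 min with shaking in HEPES kinase buffer (MgCl2, DTT, Brij-35, Tween 20), then ATP (190 µM running) and 5FAM-labelled TrkA peptide (1.5 µM) added. Run to 10–20% conversion in no-inhibitor wells. Product/substrate peaks separated by microfluidic mobility-shift read. Single point at 20 µM inhibitor, quadruplicate.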
Target sequence in this assay (P04629 33-796 limits assumed): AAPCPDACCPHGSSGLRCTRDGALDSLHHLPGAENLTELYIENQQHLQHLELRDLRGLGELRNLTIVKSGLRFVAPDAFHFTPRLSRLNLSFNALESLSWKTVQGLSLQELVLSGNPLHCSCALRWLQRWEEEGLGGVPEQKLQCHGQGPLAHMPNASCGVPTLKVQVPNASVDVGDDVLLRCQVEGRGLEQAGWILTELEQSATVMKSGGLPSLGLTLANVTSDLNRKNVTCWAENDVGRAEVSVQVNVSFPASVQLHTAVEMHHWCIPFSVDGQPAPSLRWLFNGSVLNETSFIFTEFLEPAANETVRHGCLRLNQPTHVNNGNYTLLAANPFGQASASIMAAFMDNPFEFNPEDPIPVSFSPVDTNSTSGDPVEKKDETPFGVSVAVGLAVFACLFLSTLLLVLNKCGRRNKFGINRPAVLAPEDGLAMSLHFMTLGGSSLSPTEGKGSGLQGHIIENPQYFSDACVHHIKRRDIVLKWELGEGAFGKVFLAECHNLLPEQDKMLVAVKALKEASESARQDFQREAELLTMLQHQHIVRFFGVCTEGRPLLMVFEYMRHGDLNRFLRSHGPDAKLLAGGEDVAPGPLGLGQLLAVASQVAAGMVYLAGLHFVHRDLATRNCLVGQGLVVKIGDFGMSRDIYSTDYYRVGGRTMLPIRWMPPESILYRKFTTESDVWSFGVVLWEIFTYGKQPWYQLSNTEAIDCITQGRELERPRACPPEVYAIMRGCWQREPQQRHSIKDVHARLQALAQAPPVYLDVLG

[3] = molecular target: Vascular endothelial growth factor receptor 2 (Homo sapiens, UniProt P35968); assay: Inhibition of KDR (unknown origin) using ATP and 5FAM tagged TrkA peptide substrate incubated for 60 mins by microfluidics assay
Chain of Vascular endothelial growth factor receptor 2 (P35968 whole entry): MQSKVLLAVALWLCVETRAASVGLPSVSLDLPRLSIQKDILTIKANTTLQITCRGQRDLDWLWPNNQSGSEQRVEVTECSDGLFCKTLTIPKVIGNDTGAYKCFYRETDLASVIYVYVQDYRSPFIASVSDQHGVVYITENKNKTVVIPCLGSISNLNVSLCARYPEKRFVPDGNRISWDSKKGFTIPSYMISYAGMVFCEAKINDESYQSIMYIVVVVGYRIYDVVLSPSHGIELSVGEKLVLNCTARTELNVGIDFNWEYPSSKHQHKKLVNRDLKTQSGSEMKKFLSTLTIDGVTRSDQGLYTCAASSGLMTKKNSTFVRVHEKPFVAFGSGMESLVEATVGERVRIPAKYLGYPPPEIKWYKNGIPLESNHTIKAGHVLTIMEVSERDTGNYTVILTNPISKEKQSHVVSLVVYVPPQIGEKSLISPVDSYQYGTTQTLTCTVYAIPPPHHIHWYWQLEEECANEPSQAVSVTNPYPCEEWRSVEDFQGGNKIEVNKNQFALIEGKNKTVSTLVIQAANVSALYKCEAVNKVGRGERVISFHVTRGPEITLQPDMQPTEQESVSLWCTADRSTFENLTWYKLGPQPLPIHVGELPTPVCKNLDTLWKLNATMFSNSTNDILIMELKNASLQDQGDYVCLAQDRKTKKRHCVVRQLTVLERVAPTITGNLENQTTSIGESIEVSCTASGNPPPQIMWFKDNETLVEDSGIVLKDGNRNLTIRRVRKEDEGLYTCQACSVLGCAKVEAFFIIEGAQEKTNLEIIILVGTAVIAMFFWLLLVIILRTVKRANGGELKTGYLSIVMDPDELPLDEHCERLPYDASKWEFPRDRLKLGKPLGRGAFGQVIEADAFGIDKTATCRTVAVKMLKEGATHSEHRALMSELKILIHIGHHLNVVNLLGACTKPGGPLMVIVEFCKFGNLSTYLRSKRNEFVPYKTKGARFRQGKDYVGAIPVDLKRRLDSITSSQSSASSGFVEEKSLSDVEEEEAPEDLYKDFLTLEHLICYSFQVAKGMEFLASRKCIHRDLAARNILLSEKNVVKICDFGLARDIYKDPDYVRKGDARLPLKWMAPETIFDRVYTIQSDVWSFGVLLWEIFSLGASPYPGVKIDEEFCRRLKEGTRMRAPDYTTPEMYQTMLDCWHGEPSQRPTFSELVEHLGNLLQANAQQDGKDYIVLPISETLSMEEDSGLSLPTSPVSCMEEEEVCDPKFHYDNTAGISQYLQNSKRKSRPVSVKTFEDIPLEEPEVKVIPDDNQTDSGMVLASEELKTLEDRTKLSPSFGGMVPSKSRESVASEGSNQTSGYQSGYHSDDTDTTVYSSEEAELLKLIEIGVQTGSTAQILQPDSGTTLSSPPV

Ephrin type-B receptor 2 = molecular target: T2, Ephrin type-B receptor 2 (Homo sapiens, UniProt P29323); assay: Inhibition of EphB2 (unknown origin) using ATP and 5FAM tagged TrkA peptide substrate incubated for 60 mins by microfluidics assay
T2 sequence (P29323 whole entry): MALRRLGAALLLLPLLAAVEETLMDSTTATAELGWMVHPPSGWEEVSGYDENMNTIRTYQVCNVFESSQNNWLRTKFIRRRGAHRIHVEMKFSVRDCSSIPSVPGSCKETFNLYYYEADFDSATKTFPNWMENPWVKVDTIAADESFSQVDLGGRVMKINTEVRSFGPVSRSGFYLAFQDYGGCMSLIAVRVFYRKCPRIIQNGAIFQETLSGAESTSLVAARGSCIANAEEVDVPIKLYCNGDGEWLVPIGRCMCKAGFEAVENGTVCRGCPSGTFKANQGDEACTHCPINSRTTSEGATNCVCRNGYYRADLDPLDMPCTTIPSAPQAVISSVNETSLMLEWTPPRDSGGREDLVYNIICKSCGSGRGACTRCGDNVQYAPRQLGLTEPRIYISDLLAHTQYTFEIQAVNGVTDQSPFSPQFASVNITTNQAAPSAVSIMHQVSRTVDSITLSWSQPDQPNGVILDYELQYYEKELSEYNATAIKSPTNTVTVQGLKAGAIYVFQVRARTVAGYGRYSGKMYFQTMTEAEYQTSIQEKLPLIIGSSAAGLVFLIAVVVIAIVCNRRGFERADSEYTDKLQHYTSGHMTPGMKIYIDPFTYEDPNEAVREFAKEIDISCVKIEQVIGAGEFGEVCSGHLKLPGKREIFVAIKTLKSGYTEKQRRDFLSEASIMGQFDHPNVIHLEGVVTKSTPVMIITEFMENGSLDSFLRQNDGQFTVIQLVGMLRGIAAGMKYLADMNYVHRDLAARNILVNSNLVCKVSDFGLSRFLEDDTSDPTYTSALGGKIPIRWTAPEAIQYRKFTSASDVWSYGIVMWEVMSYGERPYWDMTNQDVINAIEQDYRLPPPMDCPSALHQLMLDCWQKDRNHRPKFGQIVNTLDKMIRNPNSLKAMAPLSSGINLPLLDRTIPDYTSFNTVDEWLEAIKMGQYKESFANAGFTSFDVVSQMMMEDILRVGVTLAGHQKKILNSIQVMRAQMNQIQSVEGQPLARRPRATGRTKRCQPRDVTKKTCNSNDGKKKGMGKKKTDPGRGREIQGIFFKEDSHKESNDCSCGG

| IC50 [1] | inhibition [2] | IC50 [3] | IC50 (Ephrin type-B receptor 2) | SMILES |
| --- | --- | --- | --- | --- |
| > 100000 nM | – | – | – | CC(C)(C)c1cccc(NC(=O)Nc2cccc(Oc3cncc(Cl)n3)c2)c1 |
| – | 27.7% | – | – | CC(C)(C)c1ccc(NC(=O)Nc2cccc(Oc3cncc(-c4ccsc4)n3)c2)cc1 |
| 39 nM | 100% | > 2000 nM | > 2000 nM | CC(C)(C)c1cc(NC(=O)Nc2cccc(Oc3cncc(-c4ccsc4)n3)c2)no1 |
| – | 48.8% | – | – | Cn1cc(-c2cncc(Oc3cccc(NC(=O)Nc4cc(C(C)(C)C)no4)c3)n2)cn1 |
| 47 nM | 98.6% | > 2000 nM | > 2000 nM | COc1ccc(-c2cncc(Oc3cccc(NC(=O)Nc4cc(C(C)(C)C)on4)c3)n2)cc1 |
| – | 56.9% | – | – | CC(C)c1ccc(NC(=O)Nc2cccc(Oc3cncc(-c4ccc(F)cc4)n3)c2)cc1 |
| – | 26.8% | – | – | Cn1nc(C(C)(C)C)cc1NC(=O)Nc1cccc(Oc2cncc(-c3ccsc3)n2)c1 |
| – | 77% | – | – | Nc1ccc(-c2cncc(-c3cncnc3)n2)cc1 |
| 12 nM | 99.7% | – | – | Cn1cc(-c2cncc(-c3ccc(NC(=O)Nc4cc(C(C)(C)C)nn4C)cc3)n2)cn1 |
| 22 nM | 100% | > 2000 nM | > 2000 nM | CC(C)(C)c1cc(NC(=O)Nc2cccc(Oc3cncc(-c4ccc(F)cc4)n3)c2)no1 |
| 490 nM | 94% | – | – | Cn1nc(C(C)(C)C)cc1NC(=O)Nc1cccc(Oc2cncc(-c3ccc(S(C)(=O)=O)cc3)n2)c1 |
| 3500 nM | – | – | – | O=C(Nc1cccc(Oc2cncc(Cl)n2)c1)Nc1cccc(C(F)(F)F)c1 |
| – | 86.9% | – | – | Cn1cc(-c2cncc(Oc3cccc(NC(=O)Nc4ccc(C(C)(C)C)cc4)c3)n2)cn1 |
| – | 79.4% | – | – | CC(C)(C)c1cc(NC(=O)Nc2cccc(Oc3cncc(-c4cncnc4)n3)c2)on1 |
| – | 61.1% | – | – | Cn1cc(-c2cncc(Oc3cccc(NC(=O)Nc4cc(C(C)(C)C)nn4C)c3)n2)cn1 |
| – | 27.1% | – | – | O=C(Nc1cccc(Oc2cncc(-c3ccc(F)cc3)n2)c1)Nc1cccc(C(F)(F)F)c1 |
| 1700 nM | 90.8% | – | – | CS(=O)(=O)c1ccc(-c2cncc(Oc3cccc(NC(=O)Nc4cccc(C(F)(F)F)c4)c3)n2)cc1 |
| – | 69% | – | – | CC(C)(C)c1cc(NC(=O)Nc2cccc(Oc3cncc(-c4ccsc4)n3)c2)on1 |
| – | 47.2% | – | – | CC(C)(C)c1cc(NC(=O)Nc2cccc(Oc3cncc(-c4ccc(F)cc4)n3)c2)on1 |
| 380 nM | 98% | – | – | COc1ccc(-c2cncc(Oc3cccc(NC(=O)Nc4ccc(C(C)C)cc4)c3)n2)cc1 |
| – | 15.5% | – | – | COc1ccc(-c2cncc(Oc3cccc(NC(=O)Nc4cc(C(C)(C)C)nn4C)c3)n2)cc1 |

| IC50 [1] | inhibition [2] | IC50 [3] | IC50 (Ephrin type-B receptor 2) | SMILES |
| --- | --- | --- | --- | --- |
| – | 32.2% | – | – | CC(C)(C)c1ccc(NC(=O)Nc2cccc(Oc3cncc(-c4ccc(F)cc4)n3)c2)cc1 |
| – | 69.3% | – | – | O=C(Nc1cccc(Oc2cncc(-c3cncnc3)n2)c1)Nc1cccc(C(F)(F)F)c1 |
| > 100000 nM | – | – | – | CC(C)(C)c1cc(NC(=O)Nc2cccc(Oc3cncc(Cl)n3)c2)no1 |
| 1100 nM | 96.2% | – | – | O=C(Nc1cccc(Oc2cncc(-c3ccsc3)n2)c1)Nc1cccc(C(F)(F)F)c1 |
| – | 28.2% | – | – | CC(C)c1ccc(NC(=O)Nc2cccc(Oc3cncc(-c4cncnc4)n3)c2)cc1 |
| 1600 nM | 95.5% | – | – | COc1ccc(-c2cncc(Oc3cccc(NC(=O)Nc4cccc(C(F)(F)F)c4)c3)n2)cc1 |
| – | 37.2% | – | – | COc1ccc(-c2cncc(Oc3cccc(NC(=O)Nc4cc(C(C)(C)C)no4)c3)n2)cc1 |
| – | 46.7% | – | – | CC(C)(C)c1ccc(NC(=O)Nc2cccc(Oc3cncc(-c4ccc(S(C)(=O)=O)cc4)n3)c2)cc1 |
| – | 26.9% | – | – | Cn1nc(C(C)(C)C)cc1NC(=O)Nc1cccc(Oc2cncc(-c3ccc(F)cc3)n2)c1 |
| 530 nM | 92% | – | – | Cn1cc(-c2cncc(Oc3cccc(NC(=O)Nc4cccc(C(F)(F)F)c4)c3)n2)cn1 |
| – | 33.8% | – | – | COc1ccc(-c2cncc(Oc3cccc(NC(=O)Nc4ccc(C(C)(C)C)cc4)c3)n2)cc1 |
| – | 17% | – | – | Nc1ccc(-c2cncc(-c3ccsc3)n2)cc1 |
| – | 56.3% | – | – | CC(C)c1ccc(NC(=O)Nc2cccc(Oc3cncc(-c4cnn(C)c4)n3)c2)cc1 |
| – | 46% | – | – | Cn1cc(-c2cncc(-c3ccc(N)cc3)n2)cn1 |
| 420 nM | 96.9% | – | – | CC(C)c1ccc(NC(=O)Nc2cccc(Oc3cncc(-c4ccc(S(C)(=O)=O)cc4)n3)c2)cc1 |
| 92 nM | 96.5% | – | > 2000 nM | CC(C)(C)c1cc(NC(=O)Nc2cccc(Oc3cncc(-c4ccc(S(C)(=O)=O)cc4)n3)c2)no1 |
| – | 47% | – | – | Nc1ccc(-c2cncc(Cl)n2)cc1 |
| 870 nM | 99.2% | – | – | CC(C)c1ccc(NC(=O)Nc2cccc(Oc3cncc(-c4ccsc4)n3)c2)cc1 |
| – | 49.6% | – | – | CC(C)(C)c1ccc(NC(=O)Nc2cccc(Oc3cncc(-c4cncnc4)n3)c2)cc1 |
| 24 nM | 101% | – | – | Cn1cc(-c2cncc(Oc3cccc(NC(=O)Nc4cc(C(C)(C)C)on4)c3)n2)cn1 |
